Compounds with a hit are over-represented: about 1.9% of the library has one in this group of screens.
SR-BI DiI-HDL act: enhances SR-BI lipid uptake from DiI-HDL; CHO ldlA[mSR-BI] cells, DiI-HDL uptake fluorescence, 3 h; 100 = double the neutral-control signal; AID 504775; activation, % at 12.5 µM; 320,000 tested, 0.096% active;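 active means mean replicate activation of at least 60% and every replicate at or above 60%; inconclusive means mean or all-replicate condition met, but not both; inactive means mean below 60% and not all replicates reaching 60%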;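 further: 0% = median plate neutral-control signal and 100% = twice that signal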
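System: LDL receptor-deficient CHO ldlA cells overexpressing murine SR-BI | Timing: 3 h uptake period with compound, 37 °C | Medium: HEPES-buffered (25 mM, pH 7.4) F12 plus 0.5% BSA | Dosing: Single-point compound dose | Signal: Bottom-read fluorescence, 550/595 nm | Read-out: Retained DiI signal reflecting DiI-HDL uptake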
SR-BI DiI inh: mouse SR-BI HDL lipid transfer inhibition; ldlA[mSR-BI] CHO cells, DiI-HDL uptake fluorescence, 3 h; AID 488896; inhibition, % at 12.5 µM; 320,000 tested, 0.96% active; Q61009;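 active means mean replicate inhibition of at least 70% and a set share of replicates each scoring 70 or more; inconclusive means meets just one of the two criteria; inactive means fails both criteria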;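 further: 0% = median of neutral control wells and 100% = median of positive control wells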
Target sequence (Q61009 whole entry, looked up): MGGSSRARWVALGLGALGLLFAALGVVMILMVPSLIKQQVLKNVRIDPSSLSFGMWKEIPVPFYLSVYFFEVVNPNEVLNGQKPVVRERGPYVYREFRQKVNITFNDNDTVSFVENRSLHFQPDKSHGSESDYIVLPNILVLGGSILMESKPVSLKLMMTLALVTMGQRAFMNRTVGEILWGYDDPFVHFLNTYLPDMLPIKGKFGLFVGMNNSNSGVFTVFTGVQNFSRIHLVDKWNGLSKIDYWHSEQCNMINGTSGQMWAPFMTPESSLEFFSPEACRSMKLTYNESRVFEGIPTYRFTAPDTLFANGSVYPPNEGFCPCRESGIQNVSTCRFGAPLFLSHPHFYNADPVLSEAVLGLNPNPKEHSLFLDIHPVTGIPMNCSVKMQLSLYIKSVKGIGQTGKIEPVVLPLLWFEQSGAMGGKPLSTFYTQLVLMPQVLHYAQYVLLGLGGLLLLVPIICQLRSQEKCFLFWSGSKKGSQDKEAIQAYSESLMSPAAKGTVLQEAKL
UBC13 polyUb: human UBC13 polyubiquitination inhibition | 330,000 tested, 0.47% active | UBC13 polyubiquitin chain formation, TR-FRET | P61088 | AID 485273 | inhibition, % at 20 µM; in the data active means inhibition above about 45%, passing the limit was not always enough; inconclusive means no clear call, values can overlap the other calls
Target sequence (P61088 whole entry, looked up): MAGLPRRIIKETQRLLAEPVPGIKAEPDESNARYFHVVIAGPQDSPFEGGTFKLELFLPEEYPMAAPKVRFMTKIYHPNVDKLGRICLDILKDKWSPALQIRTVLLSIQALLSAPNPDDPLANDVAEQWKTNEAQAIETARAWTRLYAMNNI
Neddylation inh: cullin neddylation inhibition; P61081+Q13564; TR-FRET cullin neddylation, biochemical; inhibition, % at 25 µM; 360,000 tested, 0.58% active; in the data active means inhibition above about 36%
Numbers without * were called inactive; ? = inconclusive; · = no result shown.

SMILES | SR-BI DiI-HDL act | SR-BI DiI inh | UBC13 polyUb | Neddylation inh
CCn1c(SCC(=O)c2ccc(O)c(O)c2)nnc1-c1ccc(C)cc1 | -5 | 5 | 4 | -2
C/C=C(\C)C(=O)Nc1cccc(C2=NOC3(C2)C[C@@H](C(N)=O)N(C(=O)c2cc([N+](=O)[O-])cc([N+](=O)[O-])c2C)C3)c1 (stereo not given in full) | -30 | 30 | -10 | -26
O=C(N/N=C/c1cc([N+](=O)[O-])ccc1O)c1ccc(COc2ccc3c(c2)CCC3)o1 | -136 | 136* | -25 | -2
COc1ccc(NC(=O)c2sc(=O)n(Cc3ccc(F)c(Cl)c3)c2C)cc1OC | · | · | · | 3
C#CCOCCOCCOCCNc1nc(N2CCN(C(=O)[C@H](CCC(=O)O)n3cc(C(N)CO)nn3)CC2)nc(N2CCN(C(=O)[C@H](Cc3cc4ccccc4[nH]3)n3cc(C(N)[C@H](C)CC)nn3)CC2)n1 (stereo not given in full) | 15 | -15 | 25 | 5
Cc1ccccc1C(=O)Nc1ccc(C(=O)N/N=C/c2ccc(F)cc2)cc1 | -84 | 84* | 8 | 0
Cc1nc(NC(=O)c2ccccc2)sc1-c1csc(NCCc2ccccc2)n1 | -76 | 76* | 3 | -42
Cc1cc(C(=O)N/N=C\c2ccc(COc3ccc([N+](=O)[O-])cc3)o2)ccc1[N+](=O)[O-] | -76 | 76* | -9 | -2
Cc1cccc(NC(=O)c2cccc(S(=O)(=O)N3CCCCC3)c2)c1 | · | · | 0 | 5
O=[N+]([O-])c1cccc(/C=C2\CCC(/C=N/Nc3ccc4ccccc4n3)=C2N2CCOCC2)c1 | -88 | 88* | -35 | -13
Cc1ccccc1NC(=O)C1C2CCC(O2)C1C(=O)O (stereo not given) | 12 | -12 | -8 | 0
COCCNc1nnc(SCC(=O)Nc2sc3c(c2C(=O)c2ccccc2)CCCC3)s1 | -75 | 75* | 7 | -7
CCOC(=O)/C(=C\c1ccc(OC(F)F)cc1)C1=Nn2c(nnc2-c2ccc(Cl)cc2)SC1 | -89 | 89* | · | -9
O=C(NNC(=O)c1ccc(-c2ccccc2)cc1)Nc1ccc(F)cc1F | 13 | -13 | -11 | 14
Cc1c(C(=O)NNC(=O)c2ccccc2O)oc2ccc(Br)cc12 | -129 | 129* | · | 14
COc1ccc(COc2cc(-c3cccc(OC)c3)nc3ccc(N)cc23)cc1 | -38 | 38 | 15 | ·
COc1ccc(/C=N\NC(=O)c2ccc(-c3ccccc3)cc2)c(OC)c1OC | · | 75* | 22 | ·
N#CC1=C(N)N(c2ccccc2)C(c2ccco2)C1(C#N)C#N (stereo not given) | -17 | 17 | 15 | 39*
CCCCN(CC)C(=O)c1cc2c(=O)n3cccc(C)c3nc2s1 | -44 | 44 | 15 | 62*
COc1ccc(-n2cc(CNCC3CCOCC3)c(-c3cccc(F)c3)n2)cc1 | 10 | -10 | 15 | ·
Cc1cc(C(F)(F)F)nn1CC(=O)NNC(=S)Nc1ccc(Cl)cc1 | -1 | 1 | -18 | -3
CCC12CCCN3CCc4c(n(c5ccccc45)C(O)(C(=O)OC)C1)C32 (stereo not given) | 12 | -12 | -10 | 28
Cc1ccc(C(=O)N/C(=C\c2cccs2)c2nc3ccccc3[nH]2)cc1 | -15 | 15 | -7 | 45*
CCN(CC)c1ccc(/C=N/NC(=O)c2nnn(-c3nonc3N)c2C(C)C)c(O)c1 | -133 | 133* | -15 | ·
CN(C)c1ccc(/C=N/NC(=O)c2ccc3c(c2)OCCO3)cc1 | -4 | 4 | -5 | 61*
SMILES | SR-BI DiI-HDL act | SR-BI DiI inh | UBC13 polyUb | Neddylation inh
COCCNC(=O)[C@@H]1CSC2c3ccc(OC)c(OC)c3C(=O)N21 (stereo not given in full) | 4 | -4 | 2 | ·
CCCCCCCCCCCCCCCC[N+](C)(C)CC | 13 | -13 | 91* | 5
CC(=O)c1c(C)[nH]c(C(=O)Nc2ccc(C)cc2Br)c1C | -36 | 36 | 3 | -52
CCc1nc2ccc(C(=O)NCCCN3CCCC3=O)cn2c1N(C)C(=O)COc1ccccc1 | · | · | · | 11
COc1ccc(Cl)cc1NC(=O)NN1CCN(C)CC1 | 16 | -16 | 11 | -9
CCn1cc(C(=O)NP(=O)(Nc2ccc(C)cc2)Nc2ccc(C)cc2)c2ccccc21 | 165* | -165 | 9 | -3
CCCCN1C(=O)/C(=C2/Sc3ccccc3N2C)S/C1=N\c1ncn[nH]1 | -83 | 83* | -9 | -16
O=C(NCCCN1CCCC1=O)c1cccc(S(=O)(=O)N2CCCCC2)c1 | 12 | -12 | -2 | 6
COc1ccccc1/C=C/C(=O)Nc1cccc(C(C)=O)c1 | -76 | 76* | -8 | -4
O=C1N(c2ccccc2)C(c2ccccc2)C12CCCCC2 (stereo not given) | -6 | 6 | · | 14
CC(C)n1cc(/C=C2\NC(=O)N(c3cccc(Cl)c3)C2=O)c2ccccc21 | -98 | 98* | -16 | 22
COc1ccc([N+](=O)[O-])cc1NC(=O)CC(c1ccccc1)c1ccccc1 | -57 | 57 | -1 | -14
COc1ccc(CC(=O)NCCc2ccc(OC)c(OC)c2)cc1 | 8 | -8 | -5 | -2
O=C1CCC(C(=O)N2CCc3c(Cl)cccc3C2)CN1CCCN1CCOCC1 (stereo not given) | 4 | -4 | -3 | 8
C=CCOC(=O)COc1ccc2c(C)c(C)c(=O)oc2c1C | -5 | 5 | 0 | 41*
Cc1nn2c(N3CCN(C)CC3)cc(C(C)(C)C)nc2c1-c1ccccc1 | -33 | 33 | 24 | 39
CCOC(=O)c1sc(-c2ccc(OC)cc2)cc1N | -13 | 13 | 5 | 6
CC(C)(C)c1ccc(OCc2ccc(C(=O)N/N=C3\CC4CC=CC34)cc2)cc1 (stereo not given) | -79 | 79* | -19 | 6
C[C@]12C[C@H](O)[C@H]3[C@@H](CCC4=CC(=O)CC[C@@]43C)[C@@H]1CC[C@@H]2C(=O)CO | 87* | -6 | 8 | -3
COc1ccccc1NC(=O)c1c(Nc2ccccc2F)sc(C(=O)Nc2cccc(Cl)c2)c1N | -75 | 75* | -5 | -8
c1ccc(-c2nc3ccccn3c2NC2CCCC2)nc1 | -14 | 14 | 6 | 39*
O=C(Nc1nc2ccc3ccccc3c2s1)c1ccc(N2CCCCC2)c([N+](=O)[O-])c1 | -65 | 65 | -24 | -20
CCN(CC)c1ncnc2c1ncn2[C@H]1CN(Cc2ccc3c(c2)OCO3)C[C@@H](CO)O1 | · | · | · | 10
CN(CC1CCCN(CCc2ccc(Cl)cc2)C1)C(=O)c1ccco1 (stereo not given) | -1 | 1 | -1 | -2
N#CC(=C1C=CC(=NO)C(Cl)=C1)c1ccccc1 | · | · | · | -1
SMILES | SR-BI DiI-HDL act | SR-BI DiI inh | UBC13 polyUb | Neddylation inh
C=CC[C@@H](CC(=O)N[C@H](CO)Cc1ccccc1)C(=O)N[C@H](COC(=O)[C@@H](CC=C)CC(=O)OC(C)(C)C)Cc1ccccc1 | -27 | 27 | 5 | -21
NC(N)=N/N=C/c1ccc(OCc2ccccc2Cl)cc1 | -6 | 6 | 74* | -12
c1nc(NCc2ccc3c(c2)OCO3)c2cc(-c3ccc4c(c3)OCCO4)ccc2n1 | -7 | 7 | 4 | 34
C#CCOCCOCCOCCNc1nc(N2CCOCC2)nc(N2CCN(C(=O)[C@H]([C@@H](C)CC)n3cc([C@@H](N)Cc4ccc(O)cc4)nn3)CC2)n1 | 3 | 15 | 15 | -26
Cc1nc2ccc(C(=O)N/N=C/c3cc([N+](=O)[O-])ccc3O)cc2[nH]1 | -106 | 106* | -10 | -13
COC(=O)C(C(=O)OC)C(CC(=O)c1ccc(Br)cc1)c1ccccc1 (stereo not given) | 8 | -8 | · | -2
O=C(C1CCCCC1)N1C[C@H](n2cc(C3CC3)nn2)[C@@H](O)C[C@@H]1c1ccc(Cl)cc1 | · | · | · | -2
